Assay results collected from several papers.
Each line is one published result; the experiments were not run side by side. In brackets after ≈: the same amount, converted by molar mass.
Organism: Bacillus subtilis

For CCCCCCCCCCCCCCCC(=O)CP(=O)(O)O, the MIC was 25 µg/mL (≈ 74.8 µM) (microbial growth; ATCC23857).
CCC(CCCCCCCCCCc1cc(O)cc(O)c1)C(C)C (stereo not shown) gave an IC50 of 3.44 µM (microbial growth).
CCCCCCCCCCCC(=O)OC[C@H]1O[C@@H](n2cc(C)c(=O)[nH]c2=O)C[C@@H]1OC(=O)c1ccc(C(C)(C)C)cc1 gave an MBC of 16 µg/mL (≈ 27.4 µM) (microbial killing, broth dilution).
With CCCCCCCCCCCC(=O)NP(=O)(O)O the MIC was over 200 µg/mL (microbial growth; ATCC23857).
The MIC of CCC1C(=NOCc2cc(-c3ccc(Cl)cc3)no2)CC(c2ccccc2)OC1c1ccccc1 (stereo not shown) is reported as 12.5 µg/mL (≈ 25.7 µM) (microbial growth, broth dilution; MTCC121; 24 h).
For CCCCCCCC/C=C\CCCCCCCC(=O)C(F)(F)P(=O)(O)O, the MIC was over 200 µg/mL (microbial growth; ATCC23857).
Cc1c(NN=C(C#N)C2=NC(=O)CS2)c(=O)n(-c2ccccc2)n1C gave an MBC of 2 µg/mL (≈ 5.64 µM) (microbial killing, broth dilution).
CC(C)CCCCCCCCCCCCCCCc1cc(O)cc(O)c1 gave an IC50 of 14.5 µM (microbial growth).
With CC1C(=NOCc2cc(-c3ccc(Cl)cc3)no2)CC(c2ccccc2)OC1c1ccccc1 (stereo not shown) the MIC was 12.5 µg/mL (≈ 26.4 µM) (microbial growth, broth dilution; MTCC121; 24 h).
CC(C)CCCCCCCCCCCCc1cc(O)cc(O)c1 gave an IC50 of 54.6 µM (microbial growth).
For O=C(CCCCC1CCCCC1)NP(=O)(O)O, the MIC was over 200 µg/mL (microbial growth; ATCC23857).
With CCCCCCCCCCCC(=O)OC[C@H]1O[C@@H](n2cc(C)c(=O)[nH]c2=O)C[C@@H]1O the MBC was 16 µg/mL (≈ 37.7 µM) (microbial killing, broth dilution).
With CCCCCCCCCCCCCCCc1cc(O)cc(O)c1 the IC50 was 26.7 µM (microbial growth).
For CC1(C)S[C@@H]2[C@H](NC(=O)[C@H](N)c3ccccc3)C(=O)N2[C@H]1C(=O)O, the inhibition zone was 31 mm (microbial growth, well diffusion; ATCC6633; 60000 µg/mL).
CCCCCCCCCCCCCCCC(=O)NS(=O)(=O)Oc1ccc(OC)cc1 has an MIC of 3.12 µg/mL (≈ 7.06 µM) (microbial growth; ATCC23857).
O=C(O)c1cn(C2CC2)c2cc(N3CCNCC3)c(F)cc2c1=O has an MBC of 0.019 µg/mL (≈ 0.0573 µM) (microbial killing).
